Only a selection was taken, and hits are over-represented in it overall.
Avidin bead fluor – avidin bead compound fluorescence profile | Avidin beads, compound fluorescence 488/530 nm, flow cytometry; active compounds read high | fluorescence (KMESF) at 10 µM | actives 0.38% (n = 220,000); in the data active = fluorescence above about 47
PKD1 inh – PKD1 (human) kinase inhibition. PKD1 kinase fluorescence polarization assay. inhibition, % (no concentration beside the values). actives 0.056% (n = 200,000)
ABCG2 block – inhibitors of human ABCG2 transporter, ABCB1 counter-screen | actives 0.1% (n = 190,000) | IgMXP3 cells, JC-1 efflux, flow cytometry | Q9UNQ0 | inhibition, % at 6.6 µM;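 active = inhibition above 80%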
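Incubation: cells with compound and JC-1, 10 min at 25 °C, rotating, no wash / Test system: IgMXP3 (ABCG2) plus far-red-tagged CCRF-Adr (ABCB1) cells / Compound dosing: one concentration, 6.6 µM final / Also added: JC-1 fluorescent substrate / Evaluation: efflux inhibition in percent versus controls / Detection: flow cytometry, 530 nm JC-1 signal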
Lmaj promast – reduces viability of Leishmania major promastigotes. AID 1063. inhibition, % at 10 µM. actives 9% (n = 200,000). resazurin fluorescence viability;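 note: promastigotes grown with compound for 44 hours at 28 °C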
GSH fluor – GSH bead compound fluorescence profile; GSH beads flow cytometry, compound fluorescence 488/530 nm; active compounds read high; fluorescence (KMESF) at 10 µM; actives 0.25% (n = 190,000); in the data active = fluorescence above about 89;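 note: glutathione beads carrying GST-tagged Bcl family fusion proteins plus one bare bead set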
ABCB1 inh – inhibitors of human ABCB1 transporter, ABCG2 counter-screen; inhibition, % at 6.6 µM; P08183; AID 1326; actives 0.067% (n = 190,000); CCRF-Adr cells, JC-1 efflux, flow cytometry; in the data active = inhibition above about 40%;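 note: higher value means more JC-1 retained so stronger ABCB1 efflux block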
Hits are given with their value. Cut-off read from the data, not from the text of the source, unless noted: active = inhibition above about 50%; inactive = the rest.

`Cc1cccc(Nc2nc3c(S(=O)(=O)c4ccccc4)nnn3c3ccccc23)c1` gave Avidin bead fluor inactive, PKD1 inh inactive, ABCG2 block inactive, Lmaj promast 50, GSH fluor inactive and ABCB1 inh inactive.
`O=C(CNS(=O)(=O)c1ccc(Br)s1)N1CCC(N2CCCCC2)CC1` gave Avidin bead fluor inactive, PKD1 inh inactive, ABCG2 block inactive, Lmaj promast 78.3, GSH fluor inactive and ABCB1 inh inactive.
For CC(C)c1ccc(CNCc2ccccc2)cc1 the results were Avidin bead fluor inactive, PKD1 inh inactive, ABCG2 block inactive, Lmaj promast 80, GSH fluor inactive and ABCB1 inh inactive.
For c1ccc2c(c1)Nc1cc3ccccc3cc1S2 the results were Avidin bead fluor inactive.
O=C(c1cccc(S(=O)(=O)NCc2ccccc2)c1)N1CCN(Cc2ccccc2)CC1 was read as Avidin bead fluor inactive, PKD1 inh inactive, ABCG2 block inactive, Lmaj promast inactive, GSH fluor inactive and ABCB1 inh inactive.
Screening C/C(N)=C(/C#N)C(=O)CSc1nc2ccccc2[nH]1 returned Avidin bead fluor inactive, PKD1 inh inactive, ABCG2 block inactive, Lmaj promast inactive, GSH fluor inactive and ABCB1 inh inactive.
Screening O=C1N/C(=N\N=C\c2cccnc2)SC1Cc1ccc(SC(F)F)cc1 (configuration not stated) returned Avidin bead fluor inactive, PKD1 inh inactive, ABCG2 block inactive, Lmaj promast 74, GSH fluor inactive and ABCB1 inh inactive.
For CSCc1cc(N2CCCC2)nc(-c2ccccc2)n1 the results were Avidin bead fluor inactive, PKD1 inh inactive, ABCG2 block inactive, Lmaj promast 68, GSH fluor inactive and ABCB1 inh inactive.
For COc1cc(C=O)ccc1OCCOCCOc1ccc(Cl)cc1 the results were Avidin bead fluor inactive, PKD1 inh inactive, ABCG2 block inactive, Lmaj promast inactive, GSH fluor inactive and ABCB1 inh inactive.
For Nc1nc(=S)c2ncn(C3CCCC3)c2[nH]1 the results were Avidin bead fluor inactive.
`COc1ccc(N(C(=O)CCl)C(C(=O)NC2CCCCC2)c2cccnc2)cc1` (configuration not stated) gave Avidin bead fluor inactive, PKD1 inh inactive, ABCG2 block inactive, Lmaj promast 97.5, GSH fluor inactive and ABCB1 inh inactive.
Screening Cc1ccc(OCCSc2nc3ncnc(N)c3[nH]2)cc1 returned Avidin bead fluor inactive, PKD1 inh inactive, ABCG2 block inactive, Lmaj promast inactive, GSH fluor inactive and ABCB1 inh inactive.
For CC(C)(C)NC(=O)C1Cc2ccccc2CN1 (configuration not stated) the results were Avidin bead fluor inactive, PKD1 inh inactive, ABCG2 block inactive, Lmaj promast inactive, GSH fluor inactive and ABCB1 inh inactive.
`O=c1c2ccccc2nc(-c2ccccc2)n1CCN1CCOCC1` gave Avidin bead fluor inactive, PKD1 inh inactive, ABCG2 block inactive, Lmaj promast inactive, GSH fluor inactive and ABCB1 inh inactive.
For COC(=O)C1=C(C)NC2=C(C(=O)CCC2)C1c1ccc(-c2ccsc2C(=O)OC)o1 (configuration not stated) the results were Avidin bead fluor inactive.
Screening Cc1cccn2c(=O)c3cc(S(=O)(=O)c4ccccc4)c(=N)n(CC4CCCO4)c3nc12 (configuration not stated) returned Avidin bead fluor inactive.
For CCN(CC)CCNC1=NCCn2c1cc1cc(OC)ccc12 the results were Avidin bead fluor inactive, PKD1 inh inactive, ABCG2 block inactive, Lmaj promast 96, GSH fluor inactive and ABCB1 inh inactive.
`Cc1cccc(C)c1NC(=O)CSc1cc(C(=O)c2nccn2C)c2ccccc2n1` gave Avidin bead fluor inactive, PKD1 inh inactive, ABCG2 block inactive, Lmaj promast inactive, GSH fluor inactive and ABCB1 inh inactive.
Screening Cc1ccc(C)c(N2C(=O)c3cc(N4CCOCC4)c([N+](=O)[O-])cc3C2=O)c1 returned Avidin bead fluor inactive, PKD1 inh inactive, ABCG2 block inactive, Lmaj promast 55, GSH fluor inactive and ABCB1 inh inactive.
`O=C(Nc1ccc(N2CCN(C(=O)c3ccc(Cl)cc3)CC2)cc1)c1ccc([N+](=O)[O-])o1` gave Avidin bead fluor inactive, PKD1 inh inactive, ABCG2 block inactive, Lmaj promast 100, GSH fluor inactive and ABCB1 inh inactive.

Source: PubChem BioAssay
